# Measured values from ChEMBL document CHEMBL2424608, “Discovery of novel N-substituted carbazoles as neuroprotective agents with potent anti-oxidative activity” (Eur J Med Chem, 2013).
# Activity calls are given as the source filed them. No cut-off for these calls is given here.
# How the values were obtained:
# [1] = test system: HT-22; assay: Neuroprotective activity against mouse HT22 cells assessed as inhibition of HCA-induced cell injury pretreated at 10 uM for 30 mins measured after 24 hrs by MTT assay; format: functional
# Outline: (§1)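 HT22 mouse hippocampal cells in DMEM/10% FBS at 37 °C, 5% CO2, seeded at 4000 cells/well. Compound (30 mM DMSO stock, diluted in medium) added 30 min before glutamate (2 mM) or HCA (500 µM), then 24 h exposure. Controls get vehicle. Viability by MTT (500 µg/mL, 1 h, 37 °C), DMSO solubilisation, A570 relative to control = 100%. n = 6.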
# [2] = test system: HT-22; assay: Neuroprotective activity against mouse HT22 cells assessed as inhibition of glutamate-induced cell injury pretreated at 10 uM for 30 mins measured after 24 hrs by MTT assay; format: functional; outline: as §1
# [3] = test system: HT-22; assay: Neuroprotective activity against mouse HT22 cells assessed as inhibition of glutamate-induced cell injury pretreated at 3 uM for 30 mins measured after 24 hrs by MTT assay; format: functional; outline: as §1
# [4] = test system: HT-22; assay: Neuroprotective activity against mouse HT22 cells assessed as inhibition of glutamate-induced cell injury pretreated at 30 uM for 30 mins measured after 24 hrs by MTT assay; format: functional; outline: as §1
# [5] = test system: HT-22; assay: Neuroprotective activity against mouse HT22 cells assessed as inhibition of HCA-induced cell injury pretreated at 3 uM for 30 mins measured after 24 hrs by MTT assay; format: functional; outline: as §1
# [6] = test system: HT-22; assay: Neuroprotective activity against mouse HT22 cells assessed as inhibition of HCA-induced cell injury pretreated at 30 uM for 30 mins measured after 24 hrs by MTT assay; format: functional; outline: as §1
# [7] = test system: HT-22; assay: Neuroprotective activity against mouse HT22 cells assessed as inhibition of glutamate-induced GSH depletion pretreated at 10 to 30 uM for 30 mins measured after 10 hrs by glutathione assay kit
# [8] = test system: HT-22; assay: Neuroprotective activity against mouse HT22 cells assessed as inhibition of glutamate-induced ROS production pretreated for 30 mins measured after 10 hrs by DHE-based fluorescence assay; format: functional, cell-based
# Outline: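 HT22 cells get compound for 30 min, then glutamate (2 mM). After exposure, cells are washed with PBS pH 7.4 and loaded with DHE at 10 µM in serum-free DMEM for 30 min. Fluorescence microscopy plus plate-reader intensity at ex 485/em 595 nm.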
# [9] = test system: HT-22; assay: Neuroprotective activity against mouse HT22 cells assessed as inhibition of glutamate-induced cell shrinkage and debris pretreated at 3 uM for 30 mins measured after 24 hrs by phase-contrast microscopy; format: functional, cell-based
# Outline: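 HT22 cells get compound 30 min before glutamate (2 mM). Morphology is viewed by inverted phase-contrast microscopy.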
# [10] = test system: HT-22; assay: Neuroprotective activity against mouse HT22 cells assessed as inhibition of glutamate-induced cell injury pretreated for 30 mins measured after 24 hrs by MTT assay; format: functional, cell-based; outline: as §1
# [11] = test system: HT-22; assay: Cytotoxicity against mouse HT22 cells at 30 uM by LDH assay; format: cell-based; settings: ht-22, 30 µM
# Outline: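 HT22 cells given compound alone at 30 µM; cytotoxicity read by LDH release assay.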
Compound,inhibition at 10 µM [1] [%],inhibition at 10 µM [2] [%],inhibition at 3 µM [3] [%],inhibition at 30 µM [4] [%],inhibition at 3 µM [5] [%],inhibition at 30 µM [6] [%],inhibition [4],inhibition [6],inhibition [7],inhibition [8],inhibition [9],inhibition [10],Activity [11]
CCc1ccc(S(=O)(=O)n2c3ccccc3c3ccccc32)cc1,6,3,0,28,0,30,,,,,,,
Cc1ccc(S(=O)(=O)n2c3ccccc3c3ccc4ccccc4c32)cc1,30,16,4,26,18,30,,,,,,,
COc1ccc(-n2c3ccccc3c3ccccc32)cc1,32,25,3,59,0,71,,,,,,,
c1ccc2c(c1)c1ccccc1n2C1CCCCC1,8,8,3,20,7,10,,,,,,,
Cc1ccc(S(=O)(=O)n2c3ccccc3c3ccc(-c4ccccc4)cc32)cc1,18,19,12,30,11,30,,,,,,,
c1ccc2c(c1)sc1ccccc12,,,,,,,inactive,inactive,,,,,
Cc1ccc(-n2c3ccccc3c3ccc4ccccc4c32)cc1,0,0,0,0,0,0,,,,,,,
Cc1ccc(S(=O)(=O)n2c3ccccc3c3ccccc32)cc1,13,10,0,47,4,34,,,,,,,
c1ccc2c(c1)oc1ccccc12,,,,,,,inactive,inactive,,,,,
Clc1ccc(-n2c3ccccc3c3ccccc32)cc1,0,0,0,20,0,40,,,,,,,
Fc1ccc(-n2c3ccccc3c3ccccc32)cc1,0,0,0,0,0,0,,,,,,,
Cc1ccc(S(=O)(=O)n2c3ccccc3c3ccc(C#N)cc32)cc1,0,2,3,7,0,0,,,,,,,
Cc1ccc(-n2c3ccccc3c3ccccc32)nc1,5,0,0,5,0,12,,,,,,,
c1ccc(-n2c3ccccc3c3ccccc32)cc1,0,7,0,6,0,5,,,,,,,
CN(C)c1ccc(-n2c3ccccc3c3ccccc32)cc1,30,40,20,77,0,81,,,,,,,
Fc1cccc(-n2c3ccccc3c3ccccc32)c1,0,0,0,0,0,0,,,,,,,
Cc1ccc(-n2c3ccccc3c3ccccc32)cc1,0,0,0,0,0,0,,,,,,,
OCCCCn1c2ccccc2c2ccccc21,1,1,0,4,0,12,,,,,,,
COc1ccc2c(c1)c1ccccc1n2S(=O)(=O)c1ccc(C)cc1,0,3,0,5.2,0,0,,,,,,,
CCCCn1c2ccccc2c2ccccc21,0,0,0,0,0,0,,,,,,,
Cc1ccc(-n2c3ccccc3c3ccc(-c4ccccc4)cc32)cc1,77,69,63,50,64,44,,,inactive,Dose-dependent effect,Active,Dose-dependent effect,Non-toxic
Cc1ccc(S(=O)(=O)n2c3ccccc3c3ccc(C(F)(F)F)cc32)cc1,6,10,0,42,0,38,,,,,,,
COc1ccc2c3ccccc3n(S(=O)(=O)c3ccc(C)cc3)c2c1,0,2,0.8,4,0,0,,,,,,,
FC(F)(F)c1ccc(-n2c3ccccc3c3ccccc32)cc1,10,14,0,68,0,80,,,,,,,
COc1ccc2c(c1)c1ccccc1n2-c1ccc(C(C)(C)C)cc1,0,0,0,0,0,0,,,,,,,
Brc1ccc(-n2c3ccccc3c3ccccc32)cc1,0,0,0,0,0,0,,,,,,,
CC(C)(C)c1ccc(-n2c3ccccc3c3ccccc32)cc1,30,35,0,70,2,63,,,,,,,
